Compound activity from PubChem BioAssay.
In the library only some 2% were active in any assay of this set; here they are far more common.
Hep lipid drop = inhibitors of hepatocyte lipid droplet formation, primary screen, imaging, high-throughput imaging, BODIPY stain. AML12 mouse hepatocytes, oleate lipid droplets. inhibition, % at 6.5 µM. 240,000 compounds, 0.4% hits;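 active means lipid droplet intensity inhibited by at least 50%, with more than 500 cells counted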
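material = mouse AML12 hepatocyte cell line, fixed after treatment | also added = 100 µM oleic acid challenge | doses = compound at 6.5 µM only | schedule = overnight exposure | technique = Image-based BODIPY and DAPI two-channel analysis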
NTR1 agonist = agonists of human NTR1, primary screen, imaging, U2OS cells, beta-arrestin-GFP, high content; Neurotensin receptor type 1 (Homo sapiens), P30989; NTR1-U2OS beta-arrestin-GFP spot imaging, agonist mode; activation, % at 20 µM; 330,000 compounds, 0.17% hits;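 active means activation at or above 40% of the spot to cytoplasm intensity ratio, with at least 20 cells analyzed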
Arr AP2 block = inhibitors of beta-arrestin/AP2 binding, primary screen, biochemical, GPCR trafficking, flow cytometry. beta-arrestin 1 C-terminal peptide binding to AP2 beta2-adaptin appendage (human). FITC-arrestin peptide / GST-AP2 beads; AP2 beta2 appendage carries R879A mutation. inhibition, % at 10 µM. 340,000 compounds, 0.31% hits. AID 504490, 2011;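 active means inhibition above a set limit, near 3 SD of compounds lacking own fluorescence, cut at about 54% in these data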
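Material – GST-tagged AP2 beta2-adaptin appendage (R879A) on 4 µm glutathione beads · Probe or stimulus – fluorescein-tagged arrestin peptide at 50 nM final · Timing – 12 min plus 1 h, RT · Detection – bead flow cytometry, FITC channel · Read-out basis – inhibition as reduced fluorescein signal on beads, percent · Medium – PBS plus Tween 20 (0.05%) and BSA (0.1%)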
Beta2AR agonist = beta2AR agonists driving receptor internalization, primary screen, cell-based, FAP fluorogen, flow cytometry; Am2.2-beta2AR cells; 340,000 compounds, 0.43% hits; response, % (concentration not given with the values); AID 504454, 2011;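 active means response above a set limit, near 3 SD of response in nonfluorescent compounds, cut at about 42% in these data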
GRK2 aptamer HTS = compounds blocking aptamer binding on GRK2 – biochemical, human GRK2, bead flow cytometry, HTS, primary screen; Beta-adrenergic receptor kinase 1 (Homo sapiens), P25098; FAM-aptamer displacement from GRK2; inhibition of aptamer binding, % at 10 µM; 330,000 compounds, 0.59% hits;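 active means inhibition of aptamer binding above 40%, roughly 3 SD of noise, on plates passing a quality check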;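 further: median bead fluorescence of bound FAM aptamer so fluorescent compounds give negative values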
Target sequence (P25098 whole entry, looked up): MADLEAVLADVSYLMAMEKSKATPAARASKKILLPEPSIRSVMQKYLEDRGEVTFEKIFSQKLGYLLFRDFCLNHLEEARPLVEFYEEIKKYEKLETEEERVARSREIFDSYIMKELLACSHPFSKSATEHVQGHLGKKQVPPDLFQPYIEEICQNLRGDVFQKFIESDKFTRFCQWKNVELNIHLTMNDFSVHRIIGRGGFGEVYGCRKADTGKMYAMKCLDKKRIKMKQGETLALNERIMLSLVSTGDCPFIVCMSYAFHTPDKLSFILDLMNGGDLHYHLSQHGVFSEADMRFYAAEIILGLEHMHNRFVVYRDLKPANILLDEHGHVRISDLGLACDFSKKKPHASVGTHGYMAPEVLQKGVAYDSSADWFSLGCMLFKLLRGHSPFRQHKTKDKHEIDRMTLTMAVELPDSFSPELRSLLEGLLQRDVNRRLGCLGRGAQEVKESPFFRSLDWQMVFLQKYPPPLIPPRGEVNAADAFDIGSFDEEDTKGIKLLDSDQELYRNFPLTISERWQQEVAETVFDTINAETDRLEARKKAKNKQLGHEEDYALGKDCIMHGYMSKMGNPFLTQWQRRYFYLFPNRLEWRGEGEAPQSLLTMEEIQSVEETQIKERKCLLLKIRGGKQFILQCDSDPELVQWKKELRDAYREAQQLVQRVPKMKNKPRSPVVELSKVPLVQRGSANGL
H9c2 TAG inh = inhibitors of triacylglycerol accumulation, primary screen, cell-based, uHTS, fluorescence, H9c2; inhibition, % at 12.5 µM; AID 651582, 2012; H9c2 cells, Nile Red lipid (TAG) fluorescence; cells loaded with 200 µM oleic acid; 230,000 compounds, 0.66% hits;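 active means pattern-corrected inhibition of lipid staining of at least 50% with the nuclear-stain viability signal not falling by more than 50%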
B2AR ag CP1 = beta2AR agonists via receptor internalization, confirmation, cell-based, FAP fluorogen, flow cytometry, single point, cherry pick 1; AID 540358, 2011; percent response (surface receptor), % at 10 µM; Am2.2-beta2AR cells, FAP surface receptor; active compounds read low; 1,100 compounds, 25% hits; shares compounds with Beta2AR agonist;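 active means surface receptor percent response at or below 58%, roughly 3 SD from nonfluorescent compounds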
FAP fluor counter = fluorescence artifact in beta-2AR agonist FAP counterscreen | shares compounds with Beta2AR agonist | Am2.2 cells, FAP fluorogen flow cytometry; active compounds read low | calls only at 10 µM | 1,100 tested, under 10 active;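 active means percent response below a set limit in fluorescence channel 1 and below 50% in channel 8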
A number is an active result; - = inactive; . = no result given.

SMILES | Hep lipid drop | NTR1 agonist | Arr AP2 block | Beta2AR agonist | GRK2 aptamer HTS | H9c2 TAG inh | B2AR ag CP1 | FAP fluor counter
COc1cccc(OCc2nnc(-c3cccs3)o2)c1 | - | - | - | 50.5 | - | - | 57.8 | -
O=C(Nc1ccc2oc(-c3ccccc3)nc2c1)c1ccccc1F | - | - | - | - | - | - | . | .
CCOc1ccccc1N=NC1C(=O)N(C(N)=S)N=C1C (configuration not stated) | . | - | - | - | - | . | - | -
Cc1ccc(S(=O)(=O)N(C)CC(=O)N2CCN(c3ccccn3)CC2)cc1 | - | - | - | 99 | - | - | 16 | -
O=C(CCc1ccc(S(=O)(=O)N2CCOCC2)cc1)Nc1nc(COc2ccccc2)cs1 | - | - | - | 62.4 | - | . | 20.0 | -
CC(C)(C)C1CCC(C(=O)Nc2ccccc2)CC1 (configuration not stated) | - | - | - | 51.2 | - | . | - | -
COc1cc(C(=O)OC(C)C(=O)NC(=O)NC2CCCCC2)ccc1OC(F)F (configuration not stated) | . | - | - | - | - | - | . | .
COC(=O)Nc1ccc(S(=O)(=O)N2CCCc3cccc(O)c32)cc1 | - | - | - | 52.3 | - | - | - | -
NC(=O)CC(NC(=O)Cc1ccc(Cl)cc1)c1ccc(NCCCN2CCCC2=O)c([N+](=O)[O-])c1 (configuration not stated) | - | - | - | - | - | - | - | -
O=C(COC(=O)c1ccc2c(c1)OCCO2)NCCc1ccccc1 | . | - | - | - | - | - | . | .
Cc1ccc(S(=O)(=O)Nc2ccc(O)c3cccnc23)cc1 | - | - | - | - | - | . | - | -
CC(C)(C)OC(=O)[C@H]1[C@H](c2ccc([N+](=O)[O-])cc2)C2(C(=O)c3ccccc3C2=O)C2c3ccccc3C=NN21 (some centres not stated) | - | - | - | - | - | . | . | .
COc1cc2c(cc1NC(=O)COc1ccc3ccccc3c1)oc1ccccc12 | - | - | - | - | - | - | . | .
CC1CCCN(C(=O)COC(=O)c2ccc[nH]c2=O)C1 (configuration not stated) | - | - | - | 51.0 | - | - | - | -
Cc1ccsc1/C=N/Nc1ccc(F)cc1F | - | - | - | - | - | . | . | .
O=C(Nc1ccc(Cl)cn1)C1CCCN(c2ncnc3c2nc2n3CCCCC2)C1 (configuration not stated) | - | - | - | - | - | . | . | .
Cc1ccc(-c2nc3ncccc3o2)cc1NC(=O)c1sc2ccccc2c1Cl | . | - | - | 45 | - | . | - | -
CCCCNc1c(-c2ccc(SC(C)CC)c(OC)c2)nc2ccc(C)cn12 (configuration not stated) | . | - | - | - | - | - | . | .
COc1cccc(OC)c1OCC(O)CN1CCN(c2ccccc2)CC1 (configuration not stated) | . | - | - | 48.1 | - | - | - | -
COc1ccc(Cn2c(=O)[nH]c3cc(C(=O)NCCCOC(C)C)ccc3c2=O)cc1 | - | - | - | - | - | - | . | .
COc1ccccc1N(C)S(=O)(=O)c1ccc(C(=O)NCC2CCCCC2)cc1 | . | - | - | - | - | - | . | .
O=C(C1COc2ccccc2O1)N1CCN(c2ccc(F)cc2)CC1 (configuration not stated) | . | - | - | - | - | . | . | .
CCOC(=O)CSc1nc2ccc(NC(=O)CSc3nnnn3Cc3ccccc3)cc2s1 | - | - | - | 54.0 | - | . | - | -
COc1ccccc1N1CCN(CC(O)COc2c(OC)cccc2OC)CC1 (configuration not stated) | . | - | - | - | - | . | . | .
CN(C(=O)COC(=O)c1ccc[nH]c1=O)C1CCCCC1 | - | - | - | - | - | - | . | .
